Laboratory results taken from ChEMBL document CHEMBL1142383, “Discovery of potent cholecystokinin-2 receptor antagonists: elucidation of key pharmacophore elements by X-ray crystallographic and NMR conformational analysis” (Bioorg Med Chem, 2008).

Columns and labels:
[1] = target: T1, Cholecystokinin receptor type A (Homo sapiens, UniProt P32238); experiment: Displacement of [125I]CCK8S from human CCK1R
T1 sequence (P32238 whole entry): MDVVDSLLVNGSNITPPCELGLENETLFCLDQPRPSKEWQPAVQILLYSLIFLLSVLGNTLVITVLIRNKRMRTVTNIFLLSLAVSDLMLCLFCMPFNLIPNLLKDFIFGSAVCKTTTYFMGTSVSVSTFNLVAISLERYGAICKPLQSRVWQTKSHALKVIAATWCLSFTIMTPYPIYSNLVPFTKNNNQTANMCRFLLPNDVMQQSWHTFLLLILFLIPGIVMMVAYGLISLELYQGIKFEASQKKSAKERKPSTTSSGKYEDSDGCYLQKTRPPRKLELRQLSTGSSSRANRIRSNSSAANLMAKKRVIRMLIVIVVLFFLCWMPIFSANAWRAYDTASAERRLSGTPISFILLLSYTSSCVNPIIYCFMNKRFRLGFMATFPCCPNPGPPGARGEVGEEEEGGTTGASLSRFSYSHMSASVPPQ

[2] = target: T2, Gastrin/cholecystokinin type B receptor (Homo sapiens, UniProt P32239); experiment: Displacement of [125I]CCK8S from human CCK2R
T2 sequence (P32239 whole entry): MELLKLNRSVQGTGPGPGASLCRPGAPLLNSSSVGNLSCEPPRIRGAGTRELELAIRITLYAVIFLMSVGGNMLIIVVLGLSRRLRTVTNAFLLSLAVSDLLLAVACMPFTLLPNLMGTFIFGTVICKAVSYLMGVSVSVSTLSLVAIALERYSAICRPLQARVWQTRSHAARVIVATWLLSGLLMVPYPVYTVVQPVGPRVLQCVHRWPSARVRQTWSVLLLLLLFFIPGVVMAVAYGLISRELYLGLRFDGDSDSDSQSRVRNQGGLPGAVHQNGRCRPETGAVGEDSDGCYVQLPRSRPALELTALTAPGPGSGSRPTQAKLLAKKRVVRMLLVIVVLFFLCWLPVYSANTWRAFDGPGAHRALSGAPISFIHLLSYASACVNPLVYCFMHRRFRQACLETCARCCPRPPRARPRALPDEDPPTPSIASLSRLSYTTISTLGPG
How it was run: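 Radioligand competition binding at human CCK-2R against [125I]-CCK-8S. The pIC50 is the concentration displacing 50% of tracer binding, converted to pKi by the Cheng–Prusoff method.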

[3] = Bioavailability in rat at 2 umol/kg, po; format: ADME, organism-based; conditions: in vivo
How it was run: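 Rat oral dosing at […]. Bioavailability is reported as relative fraction absorbed (%F) from the po dose.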

[4] = Metabolic stability in human liver microsome assessed as compound remaining after 30 mins; format: ADME; conditions: liver microsomes, read-out: Stability
How it was run: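 Incubation for 30 min with pooled human liver microsome preparations (n = 20). Stability is expressed as percent of parent remaining.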

[5] = Half life in rat at 2 umol/kg, iv; format: ADME, organism-based; conditions: in vivo
How it was run: (§1)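 Rat pharmacokinetics after an intravenous dose of […]. Clearance and half-life were derived from the iv dosing.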

[6] = Clearance in rat at 2 umol/kg, iv; format: ADME, organism-based; conditions: in vivo; how it was run: as §1

Row | Structure (SMILES) | Ki [1] [µM] | Ki [2] [µM] | bioavailability [3] [%] | remaining at 0.5 h [4] [%] | half-life [5] [min] | clearance [6] [mL/min/kg]
1 | O=C(c1ccc(Br)cc1NS(=O)(=O)c1cccc2[nH]cnc12)N1CCCCC1 | > 10 | 1.58 |  |  |  | 
2 | Cn1nnc2c(S(=O)(=O)Nc3cc(Br)ccc3C(=O)N3CCCCC3)cccc21 | > 10 | 2 |  |  |  | 
3 | O=C(c1ccc(Br)cc1NS(=O)(=O)c1cccc2scnc12)N1CCCCC1 | > 10 | 0.0794 |  |  |  | 
4 | Cn1nc2cccc(S(=O)(=O)Nc3cc(Br)ccc3C(=O)N3CCCCC3)c2n1 | > 10 | 0.794 |  |  |  | 
5 | O=C(c1ccc(Br)cc1NS(=O)(=O)c1cccc2nccnc12)N1CCCCC1 | > 10 |  | 50 | 21 | 20.4 | 13.8
6 | O=C(NCc1ccc(Cl)cc1)c1ccc(Br)cc1NS(=O)(=O)c1cccc2nsnc12 | > 10 | 0.501 |  |  |  | 
7 | O=C(c1ccc(Br)cc1NS(=O)(=O)c1ccc2ncsc2c1)N1CCCCC1 | > 10 | 3.16 |  |  |  | 
8 | O=C(c1ccc(Br)cc1NS(=O)(=O)c1cccc2ncsc12)N1CCCCC1 | > 10 | 0.794 |  |  |  | 
9 | Cc1nc2cccc(S(=O)(=O)Nc3cc(Br)ccc3C(=O)N3CCCCC3)c2s1 | > 10 | 5.01 |  |  |  | 
10 | Cn1nc2ccc(S(=O)(=O)Nc3cc(Br)ccc3C(=O)N3CCCCC3)cc2n1 | > 10 | > 10 |  |  |  | 
